Source: ChEMBL document CHEMBL2029315 (Bioorg Med Chem Lett, 2012)
The source made the active and inactive calls. The rule behind the calls is not given here.

How the values were obtained:
[1] = biological target: Protein kinase C beta type (Homo sapiens) (UniProt P05771); test: Modulation of PKCbeta in human K562 cells assessed as protein down-regulation after 24 hrs by Western blotting analysis; assay type: cell-based
Method in brief: (§1)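 K562 cells (150,000 cells/ml) treated 24 hr after plating with a dose range for 24 hr. Total cell lysates analysed by Western blot for C1 domain-containing proteins, with actin as loading control. Representative of three independent experiments.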

[2] = biological target: T1, Protein kinase C epsilon type (Homo sapiens) (UniProt Q02156); test: Modulation of PKCepsilon in human K562 cells assessed as […] after 24 hrs by Western blotting analysis; assay type: cell-based; method in brief: as §1
T1 sequence (whole entry): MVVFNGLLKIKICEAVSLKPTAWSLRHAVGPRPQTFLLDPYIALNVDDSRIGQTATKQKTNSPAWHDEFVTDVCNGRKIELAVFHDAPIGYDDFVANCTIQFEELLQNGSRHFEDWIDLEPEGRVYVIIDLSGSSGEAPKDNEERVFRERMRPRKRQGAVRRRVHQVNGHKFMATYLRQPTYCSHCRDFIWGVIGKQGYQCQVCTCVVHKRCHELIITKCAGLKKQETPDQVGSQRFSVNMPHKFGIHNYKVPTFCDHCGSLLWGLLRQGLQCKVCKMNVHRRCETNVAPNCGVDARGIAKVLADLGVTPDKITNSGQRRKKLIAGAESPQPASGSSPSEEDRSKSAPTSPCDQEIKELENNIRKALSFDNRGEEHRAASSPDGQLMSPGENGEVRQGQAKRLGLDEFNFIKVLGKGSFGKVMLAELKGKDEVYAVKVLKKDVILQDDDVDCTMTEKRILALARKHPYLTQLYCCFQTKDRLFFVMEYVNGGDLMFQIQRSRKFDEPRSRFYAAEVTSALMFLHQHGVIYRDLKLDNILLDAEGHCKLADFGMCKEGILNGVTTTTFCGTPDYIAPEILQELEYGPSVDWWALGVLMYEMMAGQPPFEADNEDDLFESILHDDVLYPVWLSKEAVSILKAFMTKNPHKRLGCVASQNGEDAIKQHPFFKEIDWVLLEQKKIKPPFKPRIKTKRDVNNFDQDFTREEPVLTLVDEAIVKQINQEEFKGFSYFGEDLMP

[3] = biological target: Protein kinase C delta type (Homo sapiens) (UniProt Q05655); test: Modulation of PKCdelta in human K562 cells assessed as protein down-regulation after 24 hrs by Western blotting analysis; assay type: cell-based; method in brief: as §1
[4] = test system: U-937; test: Inhibition of PMA-induced human U937 cells antiproliferation activity after 60 hrs; assay type: functional, cell-based
Method in brief: (§2)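 Floating and attached cells counted 60 hr after treatment, giving proliferation (total count) and attachment. Mean ± SEM of five independent experiments.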

[5] = biological target: T2, Ras guanyl-releasing protein 3 (Homo sapiens) (UniProt Q8IV61); test: Modulation of RASGRP3 in human K562 cells assessed as […] after 24 hrs by Western blotting analysis; assay type: cell-based; method in brief: as §1
T2 sequence (whole entry): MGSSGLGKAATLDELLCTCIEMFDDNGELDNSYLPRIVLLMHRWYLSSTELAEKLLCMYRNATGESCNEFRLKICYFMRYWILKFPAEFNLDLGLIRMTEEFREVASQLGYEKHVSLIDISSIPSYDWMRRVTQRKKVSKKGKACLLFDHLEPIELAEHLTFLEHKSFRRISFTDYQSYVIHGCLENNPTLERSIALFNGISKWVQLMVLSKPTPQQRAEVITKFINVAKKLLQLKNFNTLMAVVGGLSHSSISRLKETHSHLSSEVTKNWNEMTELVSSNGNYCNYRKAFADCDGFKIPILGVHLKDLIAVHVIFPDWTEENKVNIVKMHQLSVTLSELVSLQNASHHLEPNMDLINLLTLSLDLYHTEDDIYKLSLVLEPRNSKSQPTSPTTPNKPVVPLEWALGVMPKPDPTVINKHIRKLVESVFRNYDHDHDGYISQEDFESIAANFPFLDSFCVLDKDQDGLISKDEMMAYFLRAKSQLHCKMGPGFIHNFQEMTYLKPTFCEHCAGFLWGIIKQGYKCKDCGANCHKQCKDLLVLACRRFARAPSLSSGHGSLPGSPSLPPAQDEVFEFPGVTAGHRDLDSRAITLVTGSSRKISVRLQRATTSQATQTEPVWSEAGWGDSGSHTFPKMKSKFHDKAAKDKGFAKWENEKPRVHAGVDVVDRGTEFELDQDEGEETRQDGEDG

[6] = test system: U-937; test: Inhibition of PMA-induced human U937 cell attachment treated for 24 hrs measured after 60 hrs; assay type: functional, cell-based; method in brief: as §2
[7] = test system: K562; test: Inhibition of bryostatin1-induced human K562 cell attachment treated for 24 hrs measured after 60 hrs; assay type: functional, cell-based
[8] = test system: MV4-11; test: Antiproliferative activity against human MV411 cells after 60 hrs in presence of PMA
[9] = Binding affinity to PKC
[10] = test system: K562; test: Antiproliferative activity against human K562 cells after 60 hrs in presence of PMA; assay type: functional, cell-based
Method in brief: (§3)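 K562 or MV4-11 cells were seeded, then exposed to compound 24 h later alongside 10 nM PMA. Total cell number was counted 60 h after treatment. Data are mean ± SEM of three independent experiments.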

[11] = test system: U-937; test: Antiproliferative activity against human U937 cells at 0.1 to 3000 nM after 60 hrs; assay type: functional, cell-based
Method in brief: (§4)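 U937 cells were seeded, then treated 24 h later across a concentration series. Floating and attached cells were counted separately 60 h after treatment, giving proliferation and attachment read-outs. Data are mean ± SEM of five independent experiments.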

[12] = test system: K562; test: Antiproliferative activity against human K562 cells after 60 hrs in presence of PMA
[13] = test system: MV4-11; test: Inhibition of bryostatin1-induced human MV411 cell attachment treated for 24 hrs measured after 60 hrs; assay type: functional, cell-based
[14] = test system: K562; test: Inhibition of PMA-induced human K562 cell attachment treated for 24 hrs measured after 60 hrs; assay type: functional, cell-based
[15] = test system: MV4-11; test: Antiproliferative activity against human MV411 cells after 60 hrs in presence of PMA; assay type: functional, cell-based; method in brief: as §3
[16] = test system: MV4-11; test: Inhibition of PMA-induced human MV411 cell attachment treated for 24 hrs measured after 60 hrs; assay type: functional, cell-based
[17] = test system: U-937; test: Induction of human U937 cells attachment at 0.1 to 3000 nM treated for 24 hrs measured after 60 hrs; assay type: functional, cell-based; method in brief: as §4
[18] = test system: U-937; test: Antiproliferative activity against human U937 cells at 0.1 to 1000 nM after 60 hrs; assay type: functional, cell-based; method in brief: as §2
[19] = test system: U-937; test: Induction of human U937 cells attachment at 0.1 to 1000 nM treated for 24 hrs measured after 60 hrs; assay type: functional, cell-based; method in brief: as §2

Sequence of Protein kinase C delta type (Homo sapiens) (Q05655 whole entry, looked up): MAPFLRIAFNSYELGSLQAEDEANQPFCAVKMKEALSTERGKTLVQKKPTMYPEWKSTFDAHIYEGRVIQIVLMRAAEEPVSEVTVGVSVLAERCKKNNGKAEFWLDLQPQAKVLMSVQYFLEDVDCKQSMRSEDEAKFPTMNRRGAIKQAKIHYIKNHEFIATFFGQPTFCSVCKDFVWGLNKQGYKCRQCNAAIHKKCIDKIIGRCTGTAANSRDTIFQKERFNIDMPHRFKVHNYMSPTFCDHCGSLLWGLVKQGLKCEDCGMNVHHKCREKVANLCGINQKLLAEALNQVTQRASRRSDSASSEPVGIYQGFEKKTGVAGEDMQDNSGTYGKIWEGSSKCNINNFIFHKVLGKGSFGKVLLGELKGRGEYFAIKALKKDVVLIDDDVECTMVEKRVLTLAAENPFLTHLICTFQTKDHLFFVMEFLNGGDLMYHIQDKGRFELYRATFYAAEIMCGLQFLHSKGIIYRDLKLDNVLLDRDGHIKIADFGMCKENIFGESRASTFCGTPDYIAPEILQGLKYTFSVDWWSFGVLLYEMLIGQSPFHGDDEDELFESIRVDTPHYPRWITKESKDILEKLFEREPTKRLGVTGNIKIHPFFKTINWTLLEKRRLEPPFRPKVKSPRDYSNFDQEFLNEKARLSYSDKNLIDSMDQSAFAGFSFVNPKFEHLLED
Sequence of Protein kinase C beta type (Homo sapiens) (P05771 2-671 limits assumed): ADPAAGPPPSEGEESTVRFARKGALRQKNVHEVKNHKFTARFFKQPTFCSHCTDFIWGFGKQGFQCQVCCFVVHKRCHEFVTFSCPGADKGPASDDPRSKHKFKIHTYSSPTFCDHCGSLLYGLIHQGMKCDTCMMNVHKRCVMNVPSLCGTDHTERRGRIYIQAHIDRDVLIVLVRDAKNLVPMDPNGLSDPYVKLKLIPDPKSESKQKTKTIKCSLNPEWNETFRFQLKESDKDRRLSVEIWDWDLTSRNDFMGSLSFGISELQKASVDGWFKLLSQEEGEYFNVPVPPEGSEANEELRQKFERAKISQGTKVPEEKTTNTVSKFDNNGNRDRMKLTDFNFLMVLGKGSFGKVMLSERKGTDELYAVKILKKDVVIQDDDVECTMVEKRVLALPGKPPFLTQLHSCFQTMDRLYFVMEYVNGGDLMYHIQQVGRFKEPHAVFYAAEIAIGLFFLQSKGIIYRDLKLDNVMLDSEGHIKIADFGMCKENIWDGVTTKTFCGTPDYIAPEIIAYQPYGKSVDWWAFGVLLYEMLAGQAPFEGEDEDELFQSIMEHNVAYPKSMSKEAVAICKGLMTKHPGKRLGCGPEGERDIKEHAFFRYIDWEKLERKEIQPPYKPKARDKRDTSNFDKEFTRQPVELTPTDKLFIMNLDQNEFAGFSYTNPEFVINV

SMILES	Activity [1]	Activity [2]	Activity [3]	inhibition [4]	Activity [5]	inhibition [6]	inhibition [7]	Activity [8]	Ki [9] [nM]	Activity [10]	Activity [11]	Activity [12]	inhibition [13]	inhibition [14]	Activity [15]	inhibition [16]	Activity [17]	Activity [18]	Activity [19]
CCC/C=C/C=C/C(=O)O[C@H]1/C(=C/C(=O)OC)C[C@H]2C[C@H]([C@@H](C)O)OC(=O)C[C@H](O)C[C@@H]3C[C@H](OC(C)=O)C(C)(C)[C@](O)(C[C@@H]4C/C(=C/C(=O)OC)C[C@H](/C=C/C(C)(C)[C@]1(O)O2)O4)O3	Active	inactive	Active	Dose-dependent effect	inactive	Dose-dependent effect	–	–	–	–	–	–	–	–	–	–	–	–	–
C=C1C[C@H]2C[C@@H]3O[C@@H](CC(=C)C3(C)C)C[C@@H](O)CC(=O)O[C@@H]([C@@H](C)O)C[C@@H]3C/C(=C\C(=O)OC)[C@H](OC(=O)/C=C/C=C/CCC)[C@@](O)(O3)C(C)(C)/C=C/[C@@H](C1)O2	–	Active	–	–	Active	–	Active	Dose-dependent effect	1.08	Dose-dependent effect	Active	Dose-dependent effect	Active	inactive	Dose-dependent effect	inactive	Active	–	–
CCCCCCCCCCCCCC(=O)O[C@@H]1[C@@H](C)[C@@]2(O)[C@@H](C=C(CO)C[C@]3(O)C(=O)C(C)=C[C@@H]23)[C@@H]2C(C)(C)[C@]12OC(C)=O	–	Active	–	–	Active	–	–	–	–	–	–	–	–	–	–	–	–	Active	Active
